Data published in ChEMBL document CHEMBL4190221, “Inhibition of Proliferation of Vascular Smooth Muscle Cells by Cucurbitanes from Momordica charantia” (J Nat Prod, 2017).
The source made the active and inactive calls. No cut-off for these calls is given here.

Legend:
VSMC [1] = assay: Cytotoxicity against Sprague-Dawley rat VSMC assessed as decrease in cell viability at >5 uM after 24 hrs by MTT assay; assay type: cell-based
Method in brief: (§1)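 Primary aortic smooth muscle cells from Sprague-Dawley rats, passages 7–10, grown in DMEM/10% FBS at 37 °C and seeded at 3.0 × 10^4 cells/mL. Cells were serum-starved 24 h, then exposed to compound for 24 h alongside a 0.1% DMSO control and a digitonin 100 μg/mL cytotoxicity control. MTT 5 mg/mL was added for 2 h, formazan taken up in DMSO, and OD read at 565 nm. Four independent experiments, each in triplicate.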

VSMC [2] = assay: Cytotoxicity against Sprague-Dawley rat VSMC assessed as decrease in cell viability at 0.5 to 1 uM after 24 hrs by MTT assay; assay type: cell-based; method in brief: as §1
VSMC [3] = assay: Cytotoxicity against Sprague-Dawley rat VSMC assessed as decrease in cell viability at 5 to 10 uM after 24 hrs by MTT assay; assay type: cell-based; method in brief: as §1
VSMC [4] = assay: Inhibition of PDGF-induced Sprague-Dawley rat VSMC proliferation at 5 to 10 uM pretreated for 2 hrs followed by PDGF stimulation measured after 24 hrs by MTT assay; assay type: functional, cell-based
Method in brief: (§2)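 Rat aortic VSMCs (Sprague-Dawley, passages 7–10) were seeded at 3.0 × 10^4 cells/mL, grown 24 h in DMEM/10% FBS, then serum-starved 24 h. Compound was added 2 h before PDGF 25 ng/mL, followed by 24 h more incubation. Paclitaxel 1 μM served as positive control. MTT read-out at 565 nm. Four independent experiments in triplicate, compared against PDGF-stimulated cells.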

VSMC [5] = assay: Inhibition of PDGF-induced Sprague-Dawley rat VSMC proliferation at 10 uM pretreated for 2 hrs followed by PDGF stimulation measured after 24 hrs by MTT assay relative to control; assay type: functional; method in brief: as §2

SMILES | Activity (VSMC [1]) | Activity (VSMC [2]) | Activity (VSMC [3]) | inhibition (VSMC [4]) | inhibition at 10 µM (VSMC [5]) [%]
COC(C)(C)/C=C/C[C@@H](C)[C@H]1CC[C@@]2(C)[C@@H]3C=C[C@@]45OC(=O)[C@]3(CC[C@]12C)[C@@H]4CC[C@H](OC(=O)CC(=O)O)C5(C)C | Toxic | Non-Toxic |  |  | 
COC(C)(C)/C=C/C[C@@H](C)[C@H]1CC[C@@]2(C)[C@@H]3[C@@H](O)C=C4[C@@H](CC[C@H](OC(=O)CC(=O)O)C4(C)C)[C@]3(C=O)CC[C@]12C |  |  | Non-Toxic | Active | 
CO[C@H]1O[C@]23C=C[C@@H]4[C@@]1(CC[C@]1(C)[C@@H]([C@H](C)C/C=C/C(C)(C)OC)CC[C@@]41C)[C@@H]2CC[C@H](OC(=O)C(=O)O)C3(C)C |  |  | Non-Toxic |  | 
CO[C@H](C=C(C)C)C[C@@H](C)[C@H]1CC[C@@]2(C)[C@@H]3[C@@H](OC)C=C4[C@@H](CC[C@H](OC(=O)CC(=O)O)C4(C)C)[C@]3(C=O)CC[C@]12C |  |  | Non-Toxic |  | 67.9
C[C@H](C/C=C/C(C)(C)O)[C@H]1CC[C@@]2(C)[C@@H]3C=C[C@@]45OC(=O)[C@]3(CC[C@]12C)[C@@H]4CC[C@H](O[C@@H]1O[C@H](CO)[C@@H](O)[C@@H](O)[C@H]1O)C5(C)C |  |  | Non-Toxic | Active | 
CO[C@H]1O[C@]23C=C[C@@H]4[C@@]1(CC[C@]1(C)[C@@H]([C@H](C)C/C=C/C(C)(C)OC)CC[C@@]41C)[C@@H]2CC[C@H](OC(=O)CC(=O)O)C3(C)C |  |  | Non-Toxic |  | 72.4
C[C@H](C/C=C/C(C)(C)O)[C@H]1CC[C@@]2(C)[C@@H]3[C@@H](O)C=C4[C@@H](CC[C@H](OC(=O)CC(=O)O)C4(C)C)[C@]3(C=O)CC[C@]12C |  |  | Non-Toxic | Active | 
